Legend:
[1] = tested on: MDA-MB-468; test: Growth inhibition of human MDA-MB-468 cells after 48 hrs by sulforhodamine B assay; assay type: functional, cell-based; settings: MDA-MB-468, 48 h
Procedure, shortened: (§1)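 Cells grown in RPMI 1640 with 5% FBS and 2 mM L-glutamine, seeded at 5,000–40,000 cells/well according to doubling time. After 24 h, time-zero plates are TCA-fixed. Five concentrations (10-fold or ½log dilutions, DMSO stocks) are applied for 48 h at 37 °C, 5% CO₂. Cells are TCA-fixed, SRB-stained and read at 515 nm. IC₅₀ is taken from [(Ti−Tz)/(C−Tz)]×100 = 50.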

[2] = tested on: NCI-H322M; test: Cytotoxicity against human NCI-H322M cells assessed as cell growth at 0.001 uM after 48 hrs by sulforhodamine B assay; assay type: functional; settings: read-out: Activity
[3] = tested on: NCI-H522; test: Cytotoxicity against human NCI-H522 cells assessed as cell growth at 0.001 uM after 48 hrs by sulforhodamine B assay; assay type: functional; settings: NCI-H522, 48 h, read-out: Activity
[4] = tested on: SF-539; test: Cytotoxicity against human SF539 cells assessed as cell growth at 0.001 uM after 48 hrs by sulforhodamine B assay; assay type: functional; settings: SF-539, 48 h, read-out: Activity
[5] = tested on: SNB-19; test: Cytotoxicity against human SNB19 cells assessed as cell growth at 0.001 uM after 48 hrs by sulforhodamine B assay; assay type: functional; settings: SNB-19, 48 h, read-out: Activity
[6] = tested on: U-251; test: Cytotoxicity against human U251 cells assessed as cell growth at 0.001 uM after 48 hrs by sulforhodamine B assay; assay type: functional; settings: U-251, 48 h, read-out: Activity
[7] = tested on: Malme-3M; test: Cytotoxicity against human MALME-3M cells assessed as cell growth at 0.001 uM after 48 hrs by sulforhodamine B assay; assay type: functional; settings: read-out: Activity
[8] = tested on: SK-MEL-2; test: Cytotoxicity against human SK-MEL-2 cells assessed as cell growth at 0.001 uM after 48 hrs by sulforhodamine B assay; assay type: functional; settings: SK-MEL-2, 48 h, read-out: Activity
[9] = tested on: OVCAR-3; test: Cytotoxicity against human OVCAR-3 cells assessed as cell growth at 0.001 uM after 48 hrs by sulforhodamine B assay; assay type: functional; settings: OVCAR-3, 48 h, read-out: Activity
[10] = tested on: SW-620; test: Cytotoxicity against human SW620 cells assessed as cell growth at 100 nM after 48 hrs by sulforhodamine B assay; assay type: functional; settings: SW-620, 48 h, read-out: Activity
[11] = tested on: LOX IMVI; test: Cytotoxicity against human LOXIMVI cells assessed as cell growth at 100 nM after 48 hrs by sulforhodamine B assay; assay type: functional; settings: read-out: Activity
[12] = tested on: SK-MEL-2; test: Cytotoxicity against human SK-MEL-2 cells assessed as cell growth at 100 nM after 48 hrs by sulforhodamine B assay; assay type: functional; settings: SK-MEL-2, 48 h, read-out: Activity
[13] = tested on: NCI/ADR-RES; test: Cytotoxicity against human NCI/ADR-RES cells assessed as cell growth at 100 nM after 48 hrs by sulforhodamine B assay; assay type: functional; settings: read-out: Activity
[14] = tested on: SK-OV-3; test: Cytotoxicity against human SKOV3 cells assessed as cell growth at 100 nM after 48 hrs by sulforhodamine B assay; assay type: functional; settings: SK-OV-3, 48 h, read-out: Activity
[15] = tested on: CAKI-1; test: Cytotoxicity against human Caki1 cells assessed as cell growth at 100 nM after 48 hrs by sulforhodamine B assay; assay type: functional; settings: CAKI-1, 48 h, read-out: Activity
[16] = tested on: MOLT-4; test: Cytotoxicity against human MOLT4 cells assessed as cell growth at 0.01 uM after 48 hrs by sulforhodamine B assay; assay type: functional; settings: MOLT-4, 48 h, read-out: Activity
[17] = tested on: HCT-15; test: Cytotoxicity against human HCT15 cells assessed as cell growth at 0.01 uM after 48 hrs by sulforhodamine B assay; assay type: functional; settings: HCT-15, 48 h, read-out: Activity
[18] = tested on: KM12; test: Cytotoxicity against human KM12 cells assessed as cell growth at 0.01 uM after 48 hrs by sulforhodamine B assay; assay type: functional; settings: KM12, 48 h, read-out: Activity
[19] = tested on: U-251; test: Cytotoxicity against human U251 cells assessed as cell growth at 0.01 uM after 48 hrs by sulforhodamine B assay; assay type: functional; settings: U-251, 48 h, read-out: Activity
[20] = tested on: Malme-3M; test: Cytotoxicity against human MALME-3M cells assessed as cell growth at 0.01 uM after 48 hrs by sulforhodamine B assay; assay type: functional; settings: read-out: Activity
[21] = tested on: M14; test: Cytotoxicity against human M14 cells assessed as cell growth at 0.01 uM after 48 hrs by sulforhodamine B assay; assay type: functional; settings: M14, 48 h, read-out: Activity
[22] = tested on: DU-145; test: Cytotoxicity against human DU145 cells assessed as cell growth at 100 nM after 48 hrs by sulforhodamine B assay; assay type: functional; settings: DU-145, 48 h, read-out: Activity
[23] = tested on: A549; test: Cytotoxicity against human A549 cells assessed as cell growth at 1 uM after 48 hrs by sulforhodamine B assay; assay type: functional; settings: A549, 48 h, read-out: Activity
Procedure, shortened: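 Cells grown in RPMI 1640 with 5% FBS and 2 mM L-glutamine, seeded at 5,000–40,000 cells/well by doubling time. Time-zero plates TCA-fixed after 24 h. Five concentrations (10-fold or half-log dilutions from DMSO stock) added; 48 h at 37 °C, 5% CO2. Cold TCA fixation (final 10%, 60 min, 4 °C), 0.4% SRB stain, dye solubilized in 10 mM trizma base, A515.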

[24] = tested on: HOP-62; test: Cytotoxicity against human HOP62 cells assessed as cell growth at 1 uM after 48 hrs by sulforhodamine B assay; assay type: functional; settings: HOP-62, 48 h, read-out: Activity
[25] = tested on: NCI-H322M; test: Cytotoxicity against human NCI-H322M cells assessed as cell growth at 1 uM after 48 hrs by sulforhodamine B assay; assay type: functional; settings: read-out: Activity
[26] = tested on: UACC-257; test: Cytotoxicity against human UACC257 cells assessed as cell growth at 0.01 uM after 48 hrs by sulforhodamine B assay; assay type: functional; settings: UACC-257, 48 h, read-out: Activity
[27] = tested on: OVCAR-8; test: Cytotoxicity against human OVCAR8 cells assessed as cell growth at 0.01 uM after 48 hrs by sulforhodamine B assay; assay type: functional; settings: OVCAR-8, 48 h, read-out: Activity
[28] = tested on: UACC-62; test: Cytotoxicity against human UACC62 cells assessed as cell growth at 1 uM after 48 hrs by sulforhodamine B assay; assay type: functional; settings: UACC-62, 48 h, read-out: Activity
[29] = tested on: OVCAR-8; test: Cytotoxicity against human OVCAR8 cells assessed as cell growth at 1 uM after 48 hrs by sulforhodamine B assay; assay type: functional; settings: OVCAR-8, 48 h, read-out: Activity
[30] = tested on: UO-31; test: Cytotoxicity against human UO31 cells assessed as cell growth at 1 uM after 48 hrs by sulforhodamine B assay; assay type: functional; settings: UO-31, 48 h, read-out: Activity
[31] = tested on: NCI-H522; test: Cytotoxicity against human NCI-H522 cells assessed as cell growth at 10 uM after 48 hrs by sulforhodamine B assay; assay type: functional; settings: NCI-H522, 48 h, read-out: Activity
[32] = tested on: NCI-H23; test: Growth inhibition of human NCI-H23 cells after 48 hrs by sulforhodamine B assay; assay type: functional, cell-based; settings: NCI-H23, 48 h; procedure, shortened: as §1
[33] = tested on: U-251; test: Growth inhibition of human U251 cells after 48 hrs by sulforhodamine B assay; assay type: functional, cell-based; settings: Homo sapiens, U-251, 48 h; procedure, shortened: as §1
[34] = read-out: LC50 (the source's name)

CC(=O)Nc1cccc(-c2ccc(-c3ccnc(NC(=O)Nc4cc(C(F)(F)F)cc(C(F)(F)F)c4)n3)cn2)c1.Cl
GI50 [1]: 837 nM | IC50 [1]: 837 nM | LC50 [1]: 5850 nM | TGI [1]: 2350 nM | growth at 0.001 µM [2]: 91% | growth at 0.001 µM [3]: 86% | growth at 0.001 µM [4]: 97% | growth at 0.001 µM [5]: 95% | growth at 0.001 µM [6]: 98% | growth at 0.001 µM [7]: 92% | growth at 0.001 µM [8]: 95% | growth at 0.001 µM [9]: 101% | growth at 0.1 µM [10]: 97% | growth at 0.1 µM [11]: 81% | growth at 0.1 µM [12]: 96% | growth at 0.1 µM [13]: 93% | growth at 0.1 µM [14]: 94% | growth at 0.1 µM [15]: 64% | growth at 0.01 µM [16]: 90% | growth at 0.01 µM [17]: 91% | growth at 0.01 µM [18]: 99% | growth at 0.01 µM [19]: 90% | growth at 0.01 µM [20]: 88% | growth at 0.01 µM [21]: 92% | growth at 0.1 µM [22]: 102% | growth at 1 µM [23]: 10% | growth at 1 µM [24]: 27% | growth at 1 µM [25]: 12% | growth at 0.01 µM [26]: 96% | growth at 0.01 µM [27]: 96% | growth at 1 µM [28]: 12% | growth at 1 µM [29]: -25% | growth at 1 µM [30]: 48% | growth at 10 µM [31]: -73% | GI50 [32]: 2240 nM | IC50 [32]: 2240 nM | TGI [32]: 6940 nM | CC50 [32, 34]: 43800 nM | GI50 [33]: 2000 nM | IC50 [33]: 2000 nM | TGI [33]: 5320 nM | CC50 [33, 34]: 18900 nM

From ChEMBL document CHEMBL1165943, “Design and synthesis of new anticancer pyrimidines with multiple-kinase inhibitory effect” (Bioorg Med Chem, 2010)
